{
  "source": "ChEMBL document CHEMBL1141693",
  "about": "“Discovery of benzoylpiperazines as a novel class of potent and selective GlyT1 inhibitors” (Bioorg Med Chem Lett, 2008)",
  "data": [
    {"biological_target": "T1, Sodium- and chloride-dependent glycine transporter 1 (Homo sapiens, UniProt P48067)", "T1 sequence (P48067 whole entry)": "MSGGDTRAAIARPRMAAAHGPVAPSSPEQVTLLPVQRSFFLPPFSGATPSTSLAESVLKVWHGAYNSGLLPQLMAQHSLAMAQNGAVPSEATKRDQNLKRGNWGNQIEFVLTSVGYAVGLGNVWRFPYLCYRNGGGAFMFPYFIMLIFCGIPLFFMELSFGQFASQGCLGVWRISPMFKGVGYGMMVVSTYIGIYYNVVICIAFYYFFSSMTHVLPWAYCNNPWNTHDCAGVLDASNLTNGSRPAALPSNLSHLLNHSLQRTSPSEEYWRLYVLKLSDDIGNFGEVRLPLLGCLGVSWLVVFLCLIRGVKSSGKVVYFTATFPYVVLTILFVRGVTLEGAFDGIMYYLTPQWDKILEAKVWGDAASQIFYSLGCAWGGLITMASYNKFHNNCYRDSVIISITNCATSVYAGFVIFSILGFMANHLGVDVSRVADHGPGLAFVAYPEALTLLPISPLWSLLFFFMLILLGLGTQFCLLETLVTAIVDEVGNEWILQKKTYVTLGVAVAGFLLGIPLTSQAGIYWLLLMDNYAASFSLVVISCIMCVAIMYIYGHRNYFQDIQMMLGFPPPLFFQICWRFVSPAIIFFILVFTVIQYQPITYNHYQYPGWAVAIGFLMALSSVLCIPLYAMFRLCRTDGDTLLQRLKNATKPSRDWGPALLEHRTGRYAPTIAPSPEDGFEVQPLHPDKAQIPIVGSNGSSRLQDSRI", "test": "Inhibition of [3H]glycine uptake at human glycine transporter 1 expressed in CHO cells by scintillation counter", "type": "cell-based", "conditions": "not given", "units": {"EC50": "nM"}, "values": [
      {"smiles": "CS(=O)(=O)c1ccc(N2CCOCC2)c(C(=O)N2CCN(c3ccc(C(F)(F)F)cc3)CC2)c1", "EC50": 45},
      {"smiles": "CC(=O)c1ccc(N2CCN(C(=O)c3cc(S(=O)(=O)Cc4ccccc4)ccc3N3CCOCC3)CC2)c(F)c1", "EC50": "> 30000"},
      {"smiles": "O=C(c1cc([N+](=O)[O-])ccc1N1CCOCC1)N1CCN(c2ccc(C(F)(F)F)c(F)c2)CC1", "EC50": 37},
      {"smiles": "CC(=O)c1ccc(N2CCN(C(=O)c3cc([N+](=O)[O-])ccc3N3CCOCC3)CC2)c(F)c1", "EC50": 15},
      {"smiles": "CS(=O)(=O)c1ccc(N2CCN(C(=O)c3cc([N+](=O)[O-])ccc3N3CCOCC3)CC2)c(F)c1", "EC50": 40},
      {"smiles": "CCCS(=O)(=O)c1ccc(N2CCOCC2)c(C(=O)N2CCN(c3ccc(C(C)=O)cc3F)CC2)c1", "EC50": 1600},
      {"smiles": "CC(=O)c1ccc(N2CCN(C(=O)c3cc(S(N)(=O)=O)ccc3N3CCOCC3)CC2)c(F)c1", "EC50": 120},
      {"smiles": "CC(=O)c1ccc(N2CCN(C(=O)c3cc([N+](=O)[O-])ccc3NC3CCCCC3)CC2)c(F)c1", "EC50": 2},
      {"smiles": "N#Cc1ccc(N2CCN(C(=O)c3cc([N+](=O)[O-])ccc3N3CCOCC3)CC2)c(F)c1", "EC50": 30},
      {"smiles": "CC(=O)c1ccc(N2CCN(C(=O)c3ccccc3N3CCOCC3)CC2)c(F)c1", "EC50": "> 30000"},
      {"smiles": "CC(=O)c1ccc(N2CCN(C(=O)c3cc(C#N)ccc3N3CCOCC3)CC2)c(F)c1", "EC50": 180}
    ]},
    {"biological_target": "T2, Sodium- and chloride-dependent glycine transporter 2 (Homo sapiens, UniProt Q9Y345)", "T2 sequence (Q9Y345 whole entry)": "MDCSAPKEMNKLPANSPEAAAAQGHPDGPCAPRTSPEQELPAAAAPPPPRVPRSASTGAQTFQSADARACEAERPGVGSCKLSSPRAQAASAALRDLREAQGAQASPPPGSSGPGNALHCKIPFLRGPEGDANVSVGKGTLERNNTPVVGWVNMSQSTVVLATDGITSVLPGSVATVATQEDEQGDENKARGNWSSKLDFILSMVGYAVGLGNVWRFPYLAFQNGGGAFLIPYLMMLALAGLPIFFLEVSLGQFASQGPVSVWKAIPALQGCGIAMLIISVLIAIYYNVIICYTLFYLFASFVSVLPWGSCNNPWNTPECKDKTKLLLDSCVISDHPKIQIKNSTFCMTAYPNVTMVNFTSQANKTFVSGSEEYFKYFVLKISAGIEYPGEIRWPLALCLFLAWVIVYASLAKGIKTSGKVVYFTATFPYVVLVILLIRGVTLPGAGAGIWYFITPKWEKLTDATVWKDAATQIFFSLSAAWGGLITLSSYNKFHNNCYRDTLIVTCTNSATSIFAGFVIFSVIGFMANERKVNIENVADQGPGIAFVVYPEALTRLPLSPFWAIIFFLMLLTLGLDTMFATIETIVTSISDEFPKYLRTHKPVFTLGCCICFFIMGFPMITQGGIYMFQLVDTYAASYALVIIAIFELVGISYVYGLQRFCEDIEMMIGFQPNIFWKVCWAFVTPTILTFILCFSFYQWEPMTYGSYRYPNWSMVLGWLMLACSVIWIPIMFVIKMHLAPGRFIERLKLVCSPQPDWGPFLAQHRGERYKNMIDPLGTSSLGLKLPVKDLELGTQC", "test": "Inhibition of [3H]glycine uptake at human glycine transporter 2 expressed in CHO cells by scintillation counter", "type": "cell-based", "conditions": "not given", "method_in_brief": "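[³H]-glycine uptake inhibition in cells transfected with human GlyT2 cDNA. EC50 is the average of at least two independent experiments.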", "units": {"EC50": "µM"}, "values": [
      {"smiles": "CC(=O)c1ccc(N2CCN(C(=O)c3cc(S(=O)(=O)Cc4ccccc4)ccc3N3CCOCC3)CC2)c(F)c1", "EC50": "> 30"},
      {"smiles": "O=C(c1cc([N+](=O)[O-])ccc1N1CCOCC1)N1CCN(c2ccc(C(F)(F)F)c(F)c2)CC1", "EC50": 15},
      {"smiles": "CC(=O)c1ccc(N2CCN(C(=O)c3cc([N+](=O)[O-])ccc3N3CCOCC3)CC2)c(F)c1", "EC50": 4.8},
      {"smiles": "CS(=O)(=O)c1ccc(N2CCN(C(=O)c3cc([N+](=O)[O-])ccc3N3CCOCC3)CC2)c(F)c1", "EC50": "> 30"},
      {"smiles": "CCCS(=O)(=O)c1ccc(N2CCOCC2)c(C(=O)N2CCN(c3ccc(C(C)=O)cc3F)CC2)c1", "EC50": "> 30"},
      {"smiles": "CC(=O)c1ccc(N2CCN(C(=O)c3cc(S(N)(=O)=O)ccc3N3CCOCC3)CC2)c(F)c1", "EC50": "> 30"},
      {"smiles": "CC(=O)c1ccc(N2CCN(C(=O)c3cc([N+](=O)[O-])ccc3NC3CCCCC3)CC2)c(F)c1", "EC50": 8.5},
      {"smiles": "N#Cc1ccc(N2CCN(C(=O)c3cc([N+](=O)[O-])ccc3N3CCOCC3)CC2)c(F)c1", "EC50": 4.3},
      {"smiles": "CC(=O)c1ccc(N2CCN(C(=O)c3cc(C#N)ccc3N3CCOCC3)CC2)c(F)c1", "EC50": 13}
    ]},
    {"organism": "Homo sapiens", "test": "Selectivity ratio of IC50 for human glycine transporter 2 to IC50 for human glycine transporter 1", "conditions": "not given", "method_in_brief": "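[³H]-glycine uptake inhibition in cells transfected with human GlyT1 or human GlyT2 cDNA. Each EC50 is the average of at least two independent experiments. Selectivity is the ratio of GlyT2 EC50 to GlyT1 EC50.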", "values": [
      {"smiles": "CC(=O)c1ccc(N2CCN(C(=O)c3cc([N+](=O)[O-])ccc3N3CCOCC3)CC2)c(F)c1", "Ratio EC50": 320},
      {"smiles": "CC(=O)c1ccc(N2CCN(C(=O)c3cc(S(N)(=O)=O)ccc3N3CCOCC3)CC2)c(F)c1", "Ratio EC50": "> 250"},
      {"smiles": "CC(=O)c1ccc(N2CCN(C(=O)c3cc(C#N)ccc3N3CCOCC3)CC2)c(F)c1", "Ratio EC50": 72}
    ]},
    {"system": "not listed separately", "test": "Aqueous solubility in phosphate buffer at pH 6.5 by lyophilization solubility assay", "type": "physicochemical", "conditions": "not given", "method_in_brief": "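Aqueous solubility was measured at pH 6.5 in a lyophilization solubility assay.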", "units": {"solubility": "µg/mL"}, "values": [
      {"smiles": "CS(=O)(=O)c1ccc(N2CCOCC2)c(C(=O)N2CCN(c3ccc(C(F)(F)F)cc3)CC2)c1", "solubility": 3},
      {"smiles": "CC(=O)c1ccc(N2CCN(C(=O)c3cc([N+](=O)[O-])ccc3N3CCOCC3)CC2)c(F)c1", "solubility": 9},
      {"smiles": "CC(=O)c1ccc(N2CCN(C(=O)c3cc(S(N)(=O)=O)ccc3N3CCOCC3)CC2)c(F)c1", "solubility": 308},
      {"smiles": "CC(=O)c1ccc(N2CCN(C(=O)c3cc(C#N)ccc3N3CCOCC3)CC2)c(F)c1", "solubility": "< 1"}
    ]},
    {"system": "not listed separately", "test": "Membrane permeability by PAMPA", "type": "ADME", "conditions": "read-out: permeability", "method_in_brief": "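PAMPA artificial-membrane permeation, reported as the permeation constant Pe in 10^-6 cm/s.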", "units": {"Papp": "×10⁻⁶ cm/s"}, "values": [
      {"smiles": "CC(=O)c1ccc(N2CCN(C(=O)c3cc([N+](=O)[O-])ccc3N3CCOCC3)CC2)c(F)c1", "Papp": 4.7},
      {"smiles": "CC(=O)c1ccc(N2CCN(C(=O)c3cc(S(N)(=O)=O)ccc3N3CCOCC3)CC2)c(F)c1", "Papp": 3.3},
      {"smiles": "CC(=O)c1ccc(N2CCN(C(=O)c3cc(C#N)ccc3N3CCOCC3)CC2)c(F)c1", "Papp": 6.1}
    ]},
    {"system": "Liver microsomes", "test": "Metabolic stability in rat liver microsomes assessed as intrinsic clearance per […] of protein", "type": "ADME, Microsome", "conditions": "not given", "method_in_brief": "(§1)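 Intrinsic clearance measured in liver microsomes from rat, mouse or human, expressed per mg microsomal protein.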", "units": {"clearance": "µL/min/mg"}, "values": [
      {"smiles": "CC(=O)c1ccc(N2CCN(C(=O)c3cc([N+](=O)[O-])ccc3N3CCOCC3)CC2)c(F)c1", "clearance": 106},
      {"smiles": "CC(=O)c1ccc(N2CCN(C(=O)c3cc(C#N)ccc3N3CCOCC3)CC2)c(F)c1", "clearance": 53}
    ]},
    {"system": "Liver microsomes", "test": "Metabolic stability in human liver microsomes assessed as intrinsic clearance per […] of protein", "type": "ADME, Microsome", "conditions": "not given", "method_in_brief": "as §1", "units": {"clearance": "µL/min/mg"}, "values": [
      {"smiles": "CS(=O)(=O)c1ccc(N2CCOCC2)c(C(=O)N2CCN(c3ccc(C(F)(F)F)cc3)CC2)c1", "clearance": 10},
      {"smiles": "CC(=O)c1ccc(N2CCN(C(=O)c3cc([N+](=O)[O-])ccc3N3CCOCC3)CC2)c(F)c1", "clearance": 35},
      {"smiles": "CC(=O)c1ccc(N2CCN(C(=O)c3cc(S(N)(=O)=O)ccc3N3CCOCC3)CC2)c(F)c1", "clearance": 31},
      {"smiles": "CC(=O)c1ccc(N2CCN(C(=O)c3cc(C#N)ccc3N3CCOCC3)CC2)c(F)c1", "clearance": 31}
    ]},
    {"system": "not listed separately", "test": "Metabolic stability in mouse liver microsomes assessed as intrinsic clearance per […] of protein", "type": "ADME, Microsome", "conditions": "not given", "method_in_brief": "as §1", "units": {"clearance": "µL/min/mg"}, "values": [
      {"smiles": "CS(=O)(=O)c1ccc(N2CCOCC2)c(C(=O)N2CCN(c3ccc(C(F)(F)F)cc3)CC2)c1", "clearance": 15}
    ]}
  ]
}
